Among the data in ChEMBL document CHEMBL5236607, “Membrane-Active Cyclic Amphiphilic Peptides: Broad-Spectrum Antibacterial Activity Alone and in Combination with Antibiotics” (J Med Chem, 2022) are MIC, TI and Activity values, retold here.

The source made the active and inactive calls. The rule behind the calls is not given here. Bridge positions count the residues as written; N and C are the ends. Square brackets hold non-standard residues; d marks the D form. Peptide text beside a SMILES is read from it. * marks the point of attachment. X1 = CC[C@H](C)CCCCC(=O)*; Dab = NCC[C@H](N)C(=O)O A value given as a limit tells only on which side of the number the result lay.

The subject of test [1] is Escherichia coli. As to the kind of experiment: Antibacterial activity against Escherichia coli ATCC 25922 after 24 hrs by microbroth dilution method. The test is classed as functional. (In general: In broth dilution the organism is exposed to a series of concentrations in liquid medium.)
A further test deals with Klebsiella pneumoniae. As to the kind of experiment: Antibacterial activity against imipenem resistant Klebsiella pneumoniae ATCC BAA-1705 after 24 hrs by microbroth dilution method. The format is functional.
Test [2] in a line: Therapeutic index, ratio of HC50 for human RBC to MIC for methicillin resistant Staphylococcus aureus ATCC BAA-1556. In outline: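 Human RBCs washed in PBS pH 7.4 and mixed 1:1 with two-fold peptide dilutions (4% v/v suspension), 2 h at 37 °C. Hemoglobin in supernatant read at 567 nm against PBS (0%) and 1% Triton X-100 (100%). HC50 is the concentration giving 50% hemolysis. Index is HC50 divided by MIC against MRSA.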

The test system of test [3] is Staphylococcus aureus. As to the kind of experiment: Antibacterial activity against methicillin resistant Staphylococcus aureus ATCC BAA-1556 after 24 hrs by microbroth dilution method. The test is classed as functional.
The subject of another test is Pseudomonas aeruginosa. As to the kind of experiment: Antibacterial activity against Pseudomonas aeruginosa ATCC […] after 24 hrs by microbroth dilution method. The test is classed as functional.
Test [4] has as its system Staphylococcus aureus. Briefly: Induction of resistance development in Staphylococcus aureus ATCC 29213 assessed as increase in MIC by microtiter plate reader assay. The test is classed as functional, organism-based. The essentials: (§1)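 Serial passage resistance assay with 2-fold microdilution MICs in 96-well plates. Each passage takes the well with the highest concentration still permitting growth, adjusts it to 0.5 McFarland, and dilutes it to a final 5 × 10^5 CFU/mL for the next passage. Eighteen passages; MIC recorded at each. Triplicate.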

Test [5] has as its system Escherichia coli. Briefly: Induction of resistance development in Escherichia coli ATCC 25922 assessed as increase in MIC by microtiter plate reader assay. The format is functional, organism-based.
Test [6] concerns Escherichia coli. As to the kind of experiment: Induction of resistance development in Escherichia coli ATCC BAA-2452 assessed as increase in MIC by microtiter plate reader assay. The test is classed as functional, organism-based. In outline:
as §1

Test [7] concerns Staphylococcus aureus. As to the kind of experiment: Induction of resistance development in methicillin resistant Staphylococcus aureus ATCC BAA-1556 assessed as increase in MIC by microtiter plate reader assay. The test is classed as functional, organism-based. In outline:
as §1

Usually MIC stands for the lowest concentration that inhibits growth of the organism. Read a high MIC as weaker potency. As for `N=C(N)NCCC[C@@H]1NC(=O)[C@H](CCCNC(=N)N)NC(=O)[C@H](CCCNC(=N)N)NC(=O)[C@H](Cc2c[nH]c3ccccc23)NC(=O)[C@H](Cc2c[nH]c3ccccc23)NC(=O)[C@H](Cc2c[nH]c3ccccc23)NC(=O)[C@H](Cc2c[nH]c3ccccc23)NC(=O)[C@H](Cc2c[nH]c3ccccc23)NC(=O)[C@H](Cc2c[nH]c3ccccc23)NC(=O)[C@H](Cc2c[nH]c3ccccc23)NC(=O)[C@H](CCCNC(=N)N)NC(=O)[C@H](CCCNC(=N)N)NC1=O` (cyclo(RRRRRWWWWWWW)), the MIC in the test with Escherichia coli [1], against Klebsiella pneumoniae, in the test with Staphylococcus aureus [3] and against Pseudomonas aeruginosa was above 256 µg/mL throughout. Moreover, in [2], the TI is above 0.45.

`N=C(N)NCCC[C@@H]1NC(=O)[C@H](CCCNC(=N)N)NC(=O)[C@H](CCCNC(=N)N)NC(=O)[C@H](CCCNC(=N)N)NC(=O)[C@H](Cc2c[nH]c3ccccc23)NC(=O)[C@H](Cc2c[nH]c3ccccc23)NC(=O)[C@H](Cc2c[nH]c3ccccc23)NC(=O)[C@H](Cc2c[nH]c3ccccc23)NC(=O)[C@H](Cc2c[nH]c3ccccc23)NC(=O)[C@H](Cc2c[nH]c3ccccc23)NC(=O)[C@H](CCCNC(=N)N)NC(=O)[C@H](CCCNC(=N)N)NC(=O)[C@H](CCCNC(=N)N)NC1=O` (cyclo(RRRRRRRWWWWWW)): the TI in test [2] was determined as 5.31.

Regarding `N=C(N)NCCC[C@@H]1NC(=O)[C@H](CCCNC(=N)N)NC(=O)[C@H](CCCNC(=N)N)NC(=O)[C@H](CCCNC(=N)N)NC(=O)[C@H](Cc2c[nH]c3ccccc23)NC(=O)[C@H](Cc2c[nH]c3ccccc23)NC(=O)[C@H](Cc2c[nH]c3ccccc23)NC(=O)[C@H](Cc2c[nH]c3ccccc23)NC(=O)[C@H](Cc2c[nH]c3ccccc23)NC(=O)[C@H](CCCNC(=N)N)NC(=O)[C@H](CCCNC(=N)N)NC(=O)[C@H](CCCNC(=N)N)NC1=O` (cyclo(RRRRRRRWWWWW)), in [2], the TI worked out at 21.9.

Turning to `N=C(N)NCCC[C@@H]1NC(=O)[C@H](CCCNC(=N)N)NC(=O)[C@H](CCCNC(=N)N)NC(=O)[C@H](Cc2c[nH]c3ccccc23)NC(=O)[C@H](Cc2c[nH]c3ccccc23)NC(=O)[C@H](Cc2c[nH]c3ccccc23)NC(=O)[C@H](Cc2c[nH]c3ccccc23)NC(=O)[C@H](Cc2c[nH]c3ccccc23)NC(=O)[C@H](Cc2c[nH]c3ccccc23)NC(=O)[C@H](Cc2c[nH]c3ccccc23)NC(=O)[C@H](CCCNC(=N)N)NC1=O` (cyclo(RRRRWWWWWWW)), the TI in test [2] turned out to be 0.23. The compound also yielded a minimum inhibitory concentration (MIC) in the test on Pseudomonas aeruginosa above 256 µg/mL.

For the compound `N=C(N)NCCC[C@@H]1NC(=O)[C@H](CCCNC(=N)N)NC(=O)[C@H](CCCNC(=N)N)NC(=O)[C@H](CCCNC(=N)N)NC(=O)[C@H](Cc2c[nH]c3ccccc23)NC(=O)[C@H](Cc2c[nH]c3ccccc23)NC(=O)[C@H](Cc2c[nH]c3ccccc23)NC(=O)[C@H](Cc2c[nH]c3ccccc23)NC(=O)[C@H](CCCNC(=N)N)NC(=O)[C@H](CCCNC(=N)N)NC(=O)[C@H](CCCNC(=N)N)NC1=O` (cyclo(RRRRRRRWWWW)), in test [2], the TI was 11.9.

On to `N=C(N)NCCC[C@@H]1NC(=O)[C@H](CCCNC(=N)N)NC(=O)[C@H](Cc2c[nH]c3ccccc23)NC(=O)[C@H](Cc2c[nH]c3ccccc23)NC(=O)[C@H](Cc2c[nH]c3ccccc23)NC(=O)[C@H](CCCNC(=N)N)NC1=O` (cyclo(WWWRRR)), for which, in [2], the TI came out at 9.69.

On to `N=C(N)NCCC[C@@H]1NC(=O)[C@H](CCCNC(=N)N)NC(=O)[C@H](CCCNC(=N)N)NC(=O)[C@H](Cc2c[nH]c3ccccc23)NC(=O)[C@H](Cc2c[nH]c3ccccc23)NC(=O)[C@H](Cc2c[nH]c3ccccc23)NC(=O)[C@H](Cc2c[nH]c3ccccc23)NC(=O)[C@H](Cc2c[nH]c3ccccc23)NC(=O)[C@H](Cc2c[nH]c3ccccc23)NC(=O)[C@H](CCCNC(=N)N)NC(=O)[C@H](CCCNC(=N)N)NC1=O` (cyclo(RRRRRWWWWWW)), for which the MIC against Escherichia coli [1], in the test on Klebsiella pneumoniae, with Staphylococcus aureus [3] and against Pseudomonas aeruginosa was above 256 µg/mL each time. Further, the TI in [2] is above 0.54.

For the compound `N=C(N)NCCC[C@@H]1NC(=O)[C@H](CCCNC(=N)N)NC(=O)[C@H](Cc2c[nH]c3ccccc23)NC(=O)[C@H](Cc2c[nH]c3ccccc23)NC(=O)[C@H](Cc2c[nH]c3ccccc23)NC(=O)[C@H](Cc2c[nH]c3ccccc23)NC1=O` (cyclo(RRWWWW)), in test [2], the TI was determined as 1.33.

Take `N=C(N)NCCC[C@@H]1NC(=O)[C@H](CCCNC(=N)N)NC(=O)[C@H](CCCNC(=N)N)NC(=O)[C@H](Cc2c[nH]c3ccccc23)NC(=O)[C@H](Cc2c[nH]c3ccccc23)NC(=O)[C@H](Cc2c[nH]c3ccccc23)NC(=O)[C@H](Cc2c[nH]c3ccccc23)NC(=O)[C@H](Cc2c[nH]c3ccccc23)NC(=O)[C@H](Cc2c[nH]c3ccccc23)NC(=O)[C@H](CCCNC(=N)N)NC1=O`: the TI in test [2] was determined as 0.59.

Regarding `N=C(N)NCCC[C@@H]1NC(=O)[C@H](CCCNC(=N)N)NC(=O)[C@H](Cc2c[nH]c3ccccc23)NC(=O)[C@H](Cc2c[nH]c3ccccc23)NC(=O)[C@H](Cc2c[nH]c3ccccc23)NC(=O)[C@H](Cc2c[nH]c3ccccc23)NC(=O)[C@H](Cc2c[nH]c3ccccc23)NC(=O)[C@H](Cc2c[nH]c3ccccc23)NC(=O)[C@H](CCCNC(=N)N)NC1=O`, in test [2], the TI turned out to be 1.02.

Take `CC[C@H](C)CCCCC(=O)N[C@@H](CCN)C(=O)N[C@H](C(=O)N[C@@H](CCN)C(=O)N[C@H]1CCNC(=O)[C@H]([C@@H](C)O)NC(=O)[C@H](CCN)NC(=O)[C@H](CCN)NC(=O)[C@H](CC(C)C)NC(=O)[C@@H](Cc2ccccc2)NC(=O)[C@H](CCN)NC1=O)[C@@H](C)O` (X1-[Dab]T[Dab][Dab][Dab][dF]L[Dab][Dab]T; lactam 4-C): the outcome with Staphylococcus aureus [4], with Escherichia coli [5], with Escherichia coli [6] and in the test on Staphylococcus aureus [7] was Active.

In the case of `N=C(N)NCCC[C@@H]1NC(=O)[C@H](CCCNC(=N)N)NC(=O)[C@H](CCCNC(=N)N)NC(=O)[C@H](CCCNC(=N)N)NC(=O)[C@H](Cc2c[nH]c3ccccc23)NC(=O)[C@H](Cc2c[nH]c3ccccc23)NC(=O)[C@H](Cc2c[nH]c3ccccc23)NC(=O)[C@H](Cc2c[nH]c3ccccc23)NC(=O)[C@H](Cc2c[nH]c3ccccc23)NC(=O)[C@H](Cc2c[nH]c3ccccc23)NC(=O)[C@H](Cc2c[nH]c3ccccc23)NC(=O)[C@H](CCCNC(=N)N)NC(=O)[C@H](CCCNC(=N)N)NC(=O)[C@H](CCCNC(=N)N)NC1=O` (cyclo(RRRRRRRWWWWWWW)), the TI in test [2] was found to be 8.75.

As for `N=C(N)NCCC[C@@H]1NC(=O)[C@H](CCCNC(=N)N)NC(=O)[C@H](CCCNC(=N)N)NC(=O)[C@H](Cc2c[nH]c3ccccc23)NC(=O)[C@H](Cc2c[nH]c3ccccc23)NC(=O)[C@H](Cc2c[nH]c3ccccc23)NC(=O)[C@H](Cc2c[nH]c3ccccc23)NC(=O)[C@H](CCCNC(=N)N)NC1=O` (cyclo(RRRRWWWW)), the TI in [2] turned out to be 43.8.

Regarding `N=C(N)NCCC[C@@H]1NC(=O)[C@H](CCCNC(=N)N)NC(=O)[C@H](Cc2c[nH]c3ccccc23)NC(=O)[C@H](Cc2c[nH]c3ccccc23)NC(=O)[C@H](Cc2c[nH]c3ccccc23)NC(=O)[C@H](Cc2c[nH]c3ccccc23)NC(=O)[C@H](CCCNC(=N)N)NC1=O` (cyclo(RRRWWWW)), the TI in test [2] was 13.1.

On to `O=C(O)c1cn(C2CC2)c2cc(N3CCNCC3)c(F)cc2c1=O`, for which the outcome in the test with Staphylococcus aureus [4], in the test with Escherichia coli [6] and with Staphylococcus aureus [7] was Active.

Regarding `N=C(N)NCCC[C@@H]1NC(=O)[C@H](CCCNC(=N)N)NC(=O)[C@H](CCCNC(=N)N)NC(=O)[C@H](Cc2c[nH]c3ccccc23)NC(=O)[C@H](Cc2c[nH]c3ccccc23)NC(=O)[C@H](Cc2c[nH]c3ccccc23)NC(=O)[C@H](Cc2c[nH]c3ccccc23)NC(=O)[C@H](Cc2c[nH]c3ccccc23)NC(=O)[C@H](CCCNC(=N)N)NC(=O)[C@H](CCCNC(=N)N)NC1=O`, in [2], the TI was 57.5.

Consider `N=C(N)NCCC[C@@H]1NC(=O)[C@H](CCCNC(=N)N)NC(=O)[C@H](Cc2c[nH]c3ccccc23)NC(=O)[C@H](Cc2c[nH]c3ccccc23)NC(=O)[C@H](Cc2c[nH]c3ccccc23)NC(=O)[C@H](Cc2c[nH]c3ccccc23)NC(=O)[C@H](Cc2c[nH]c3ccccc23)NC(=O)[C@H](CCCNC(=N)N)NC1=O` (cyclo(RRRWWWWW)), for which the TI in [2] was 0.63.

As to `N=C(N)NCCC[C@@H]1NC(=O)[C@H](CCCNC(=N)N)NC(=O)[C@H](CCCNC(=N)N)NC(=O)[C@H](CCCNC(=N)N)NC(=O)[C@H](Cc2c[nH]c3ccccc23)NC(=O)[C@H](Cc2c[nH]c3ccccc23)NC(=O)[C@H](Cc2c[nH]c3ccccc23)NC(=O)[C@H](Cc2c[nH]c3ccccc23)NC(=O)[C@H](Cc2c[nH]c3ccccc23)NC(=O)[C@H](Cc2c[nH]c3ccccc23)NC(=O)[C@H](CCCNC(=N)N)NC(=O)[C@H](CCCNC(=N)N)NC1=O` (cyclo(RRRRRRWWWWWW)), the TI in [2] worked out at 10.6.

As for `N=C(N)NCCC[C@@H]1NC(=O)[C@H](CCCNC(=N)N)NC(=O)[C@H](Cc2c[nH]c3ccccc23)NC(=O)[C@H](Cc2c[nH]c3ccccc23)NC(=O)[C@H](Cc2c[nH]c3ccccc23)NC1=O` (cyclo(RRWWW)), the TI in [2] was determined as 3.75.
